Experiments:
Motilin receptor [1] = biological target: T1, Motilin receptor (Homo sapiens, UniProt O43193); assay: Displacement of [125I]motilin from human MOTR
How it was run: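 Competition binding on isolated membranes expressing human motilin receptor, with radioiodinated porcine motilin ([125I]-motilin) as tracer. 11-point concentration curves gave Ki, with a top test concentration of 10 µM. Compounds came from 10 mM DMSO stocks stored at -60 °C.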

Motilin receptor [2] = biological target: T1, Motilin receptor; assay: Activity at human MOTR expressed in CHO cells assessed as inhibition of motilin-induced calcium release upto 10 uM; format: functional, cell-based; settings: filed as antagonist
How it was run: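 Aequorin luminescence assay on whole CHO cells expressing cloned human motilin receptor, measuring inhibition of motilin-induced Ca2+ release. Agonist activity was also checked at concentrations up to 10 µM. Compounds were TFA salts held as 10 mM DMSO stocks at -60 °C.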

Oryctolagus cuniculus = organism: Oryctolagus cuniculus; assay: Antagonist activity against rabbit duodenum; settings: read-out: pA2 (converted)
Motilin receptor [3] = biological target: T1, Motilin receptor; assay: Activity at human MOTR expressed in CHO cells assessed as inhibition of motilin-induced calcium release; format: functional, cell-based
How it was run: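 Whole CHO cells expressing cloned human motilin receptor; intracellular Ca2+ release evoked by motilin read out by aequorin luminescence. Compounds were tested in antagonist mode and also checked for agonist activity at concentrations up to 10 µM. Compound stocks were 10 mM in DMSO, stored at -60 °C.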

T1 sequence (O43193 whole entry): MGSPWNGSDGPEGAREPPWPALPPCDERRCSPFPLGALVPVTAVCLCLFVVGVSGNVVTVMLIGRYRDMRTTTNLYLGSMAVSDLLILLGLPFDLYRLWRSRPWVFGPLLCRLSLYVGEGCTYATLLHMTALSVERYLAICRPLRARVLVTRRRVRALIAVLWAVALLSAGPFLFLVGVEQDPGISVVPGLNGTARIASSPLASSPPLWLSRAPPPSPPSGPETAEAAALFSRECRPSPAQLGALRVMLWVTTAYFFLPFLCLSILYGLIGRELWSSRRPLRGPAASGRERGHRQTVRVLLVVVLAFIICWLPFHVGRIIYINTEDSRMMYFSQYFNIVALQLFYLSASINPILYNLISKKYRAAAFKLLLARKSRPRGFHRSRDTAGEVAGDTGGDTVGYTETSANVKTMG

For `CCC[C@@H]1NC(=O)[C@@H](C(C)C)NC(=O)[C@@H](Cc2ccc(OC)cc2)NCCOc2ccccc2CCCNC1=O`, the Ki (Motilin receptor [1]) was 8 nM, the Activity (Motilin receptor [2]) was “Antagonist” and the Kb (Oryctolagus cuniculus) was 100 nM. For the same compound, the IC50 (Motilin receptor [3]) was 23 nM.
